Activity calls are given as the source filed them. The rule behind the calls is not given here.
Assays:
[1] = target: Small conductance calcium-activated potassium channel protein 3 (Rattus norvegicus, UniProt P70605); experiment: (§1) Inhibition of Wistar rat recombinant SK3 channel expressed in HEK293 cells by whole cell patch clamp technique; type: cell-based
How it was run: (§2)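 Whole-cell patch clamp on HEK293 cells stably expressing rat SK3. Extracellular solution contains 4 mM K+. Pipette Ca2+ is buffered at 400 nM. Kd comes from single-concentration kinetics experiments (n = independent experiments), reported as mean ± SEM.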

[2] = target: Small conductance calcium-activated potassium channel protein 3 (Rattus norvegicus) (UniProt P70605); experiment: as §1; type: cell-based; how it was run: as §2
Sequence of Small conductance calcium-activated potassium channel protein 3 (Rattus norvegicus) (P70605 whole entry): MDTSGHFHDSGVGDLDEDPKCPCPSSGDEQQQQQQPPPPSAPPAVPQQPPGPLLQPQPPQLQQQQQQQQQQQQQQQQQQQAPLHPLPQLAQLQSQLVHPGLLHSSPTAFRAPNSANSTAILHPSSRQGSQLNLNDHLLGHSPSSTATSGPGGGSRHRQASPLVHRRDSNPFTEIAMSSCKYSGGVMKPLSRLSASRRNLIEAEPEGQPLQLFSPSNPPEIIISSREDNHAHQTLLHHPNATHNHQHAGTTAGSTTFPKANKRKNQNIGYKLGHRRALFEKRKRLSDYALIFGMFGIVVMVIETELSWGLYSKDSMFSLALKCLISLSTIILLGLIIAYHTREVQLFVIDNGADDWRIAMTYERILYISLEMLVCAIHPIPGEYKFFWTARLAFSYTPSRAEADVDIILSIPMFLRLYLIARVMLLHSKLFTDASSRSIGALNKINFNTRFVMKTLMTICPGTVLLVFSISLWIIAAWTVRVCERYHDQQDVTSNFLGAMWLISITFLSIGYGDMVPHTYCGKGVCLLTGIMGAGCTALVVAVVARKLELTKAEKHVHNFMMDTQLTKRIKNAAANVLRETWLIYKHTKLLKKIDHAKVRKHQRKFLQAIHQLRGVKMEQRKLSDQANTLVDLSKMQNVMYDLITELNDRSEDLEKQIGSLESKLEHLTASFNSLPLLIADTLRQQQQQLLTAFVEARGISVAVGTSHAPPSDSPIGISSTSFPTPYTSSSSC

[3] = Inhibition of human SK3 channel Q493A;D495A mutant expressed in HEK293 cells; type: cell-based
[4] = test system: HEK293; experiment: Inhibition of human SK3 channel Q493A;D495A mutant expressed in HEK293 cells at 300 nM by whole cell assay; type: cell-based
[5] = target: T1, Small conductance calcium-activated potassium channel protein 3 (Homo sapiens, UniProt Q9UGI6); experiment: Inhibition of wild type human SK3 channel expressed in HEK293 cells; type: cell-based
T1 sequence (Q9UGI6 whole entry): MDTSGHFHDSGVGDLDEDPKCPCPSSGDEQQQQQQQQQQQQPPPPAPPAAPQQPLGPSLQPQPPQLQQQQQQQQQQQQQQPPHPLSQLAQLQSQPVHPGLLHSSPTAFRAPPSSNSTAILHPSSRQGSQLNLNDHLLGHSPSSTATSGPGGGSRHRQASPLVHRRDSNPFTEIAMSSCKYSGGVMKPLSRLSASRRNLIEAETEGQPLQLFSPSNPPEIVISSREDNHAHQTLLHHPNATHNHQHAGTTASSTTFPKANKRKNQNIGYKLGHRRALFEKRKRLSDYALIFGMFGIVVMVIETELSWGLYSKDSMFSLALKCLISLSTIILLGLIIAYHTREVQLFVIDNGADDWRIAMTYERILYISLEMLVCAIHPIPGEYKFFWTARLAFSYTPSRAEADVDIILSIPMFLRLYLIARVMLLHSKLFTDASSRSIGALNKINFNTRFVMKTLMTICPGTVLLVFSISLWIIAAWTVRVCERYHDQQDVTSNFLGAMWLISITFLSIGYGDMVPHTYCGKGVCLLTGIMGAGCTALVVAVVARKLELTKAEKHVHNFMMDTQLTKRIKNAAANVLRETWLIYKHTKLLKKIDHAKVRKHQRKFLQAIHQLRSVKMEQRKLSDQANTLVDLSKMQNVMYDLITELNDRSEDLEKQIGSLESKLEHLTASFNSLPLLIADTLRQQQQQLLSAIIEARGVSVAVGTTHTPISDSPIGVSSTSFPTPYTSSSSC

[6] = Inhibition of human SK3 channel Q493A;D495A mutant expressed in HEK293 cells assessed as Ca2+ sensitivity by inside-out patch clamp technique; type: cell-based
How it was run: (§3)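 Inside-out patches from HEK293 cells transiently transfected (lipofectamine) with hSK3 or hSK3(Q493A;D495A), recorded 2-4 days after transfection. Patches are exposed to a series of Ca2+-buffered solutions. Currents are normalized to the current induced by 10 µM Ca2+, and Hill fits give EC50(Ca2+) and nH. Mean ± SEM.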

[7] = target: T1, Small conductance calcium-activated potassium channel protein 3; experiment: Inhibition of wild type human SK3 channel expressed in HEK293 cells at 300 nM by whole cell assay; type: cell-based
[8] = target: T1, Small conductance calcium-activated potassium channel protein 3; experiment: Inhibition of wild type human SK3 channel expressed in HEK293 cells assessed as Ca2+ sensitivity by inside-out patch clamp technique; type: cell-based; how it was run: as §3
[9] = target: T1, Small conductance calcium-activated potassium channel protein 3; experiment: Inhibition of human SK3 channel by inside-out patch clamp technique
[10] = target: T1, Small conductance calcium-activated potassium channel protein 3; experiment: Inhibition of human SK3 channel expressed in HEK293 cells assessed as Ca2+ induced current after drug wash out by whole cell patch clamp technique in presence of bicuculline methobromide; type: cell-based
How it was run: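 Whole-cell SK3 current is measured every 5 s at 0 mV from voltage ramps (-120 to +30 mV). Pipette Ca2+ is buffered at 400 nM. Inhibition is followed to steady state (about 5 min) and then washed out. Bicuculline methobromide (100 µM) is applied for 20 s during the wash. Kd is fitted from the kinetics.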

[11] = target: Small conductance calcium-activated potassium channel protein 1 (Homo sapiens, UniProt Q92952); experiment: Inhibition of human SK1 channel by inside-out patch clamp technique
Sequence of Small conductance calcium-activated potassium channel protein 1 (Q92952 whole entry): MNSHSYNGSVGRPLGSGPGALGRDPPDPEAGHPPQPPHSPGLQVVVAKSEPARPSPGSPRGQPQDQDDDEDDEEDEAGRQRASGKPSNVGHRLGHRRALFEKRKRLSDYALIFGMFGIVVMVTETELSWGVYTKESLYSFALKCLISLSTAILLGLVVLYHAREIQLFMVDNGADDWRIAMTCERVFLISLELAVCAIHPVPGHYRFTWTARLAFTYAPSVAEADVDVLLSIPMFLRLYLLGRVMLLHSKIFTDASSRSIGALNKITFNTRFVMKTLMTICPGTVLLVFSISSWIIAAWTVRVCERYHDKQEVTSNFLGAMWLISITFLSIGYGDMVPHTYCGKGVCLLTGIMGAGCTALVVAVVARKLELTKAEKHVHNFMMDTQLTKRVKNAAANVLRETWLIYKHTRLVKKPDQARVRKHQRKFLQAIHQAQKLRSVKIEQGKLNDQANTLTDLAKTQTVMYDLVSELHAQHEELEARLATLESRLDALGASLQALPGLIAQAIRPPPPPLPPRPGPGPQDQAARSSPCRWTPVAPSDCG

[12] = target: Small conductance calcium-activated potassium channel protein 2 (Homo sapiens, UniProt Q9H2S1); experiment: Inhibition of human SK2 channel by inside-out patch clamp technique
Sequence of Small conductance calcium-activated potassium channel protein 2 (Q9H2S1 whole entry): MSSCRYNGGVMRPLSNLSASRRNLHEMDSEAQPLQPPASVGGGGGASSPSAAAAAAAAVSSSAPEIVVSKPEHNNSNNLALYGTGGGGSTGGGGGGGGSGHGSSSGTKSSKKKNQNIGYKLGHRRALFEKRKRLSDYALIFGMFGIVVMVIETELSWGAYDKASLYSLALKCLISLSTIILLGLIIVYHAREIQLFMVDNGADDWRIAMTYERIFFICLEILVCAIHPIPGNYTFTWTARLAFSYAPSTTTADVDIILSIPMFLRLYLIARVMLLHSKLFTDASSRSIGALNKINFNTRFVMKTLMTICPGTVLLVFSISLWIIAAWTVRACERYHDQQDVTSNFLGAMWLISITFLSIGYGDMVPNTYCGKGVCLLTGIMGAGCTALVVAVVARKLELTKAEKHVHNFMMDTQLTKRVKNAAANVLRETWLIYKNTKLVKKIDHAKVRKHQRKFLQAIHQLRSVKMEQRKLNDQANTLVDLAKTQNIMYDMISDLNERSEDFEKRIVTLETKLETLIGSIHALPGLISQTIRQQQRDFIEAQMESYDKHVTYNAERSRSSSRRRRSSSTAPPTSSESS

Sequence of Small conductance calcium-activated potassium channel protein 3 (Rattus norvegicus, UniProt P70605) (P70605 whole entry): as the sequence (P70605 whole entry) above

| Structure (SMILES) | Kd [1] | further results |
| --- | --- | --- |
| Cc1ccc2c(c1)C(Nc1nc3ccccc3[nH]1)CCC2 (stereo not given) | 20 nM |  |
| c1ccc2c(c1)CCC[C@@H]2Nc1nc2ccccc2[nH]1 | 450 nM |  |
| Clc1ccc2c(c1)C(Nc1nc3ccccc3[nH]1)CCC2 (stereo not given) | 17 nM |  |
| COc1ccc2c(c1)C(Nc1nc3ccccc3[nH]1)CCC2 (stereo not given) | 61 nM |  |
| C[N+]1(C)CCc2cc3c(cc2[C@H]1[C@@H]1OC(=O)c2c1ccc1c2OCO1)OCO3 |  | IC50 [1]: 7000 nM |
| Clc1ccc2c(c1)CCCC2Nc1nc2ccccc2[nH]1 (stereo not given) | 120 nM |  |
| c1ccc(CNc2nc3ccccc3[nH]2)cc1 | 2700 nM |  |
| c1ccc2c(c1)SCCC2Nc1nc2ccccc2[nH]1 (stereo not given) | 130 nM |  |
| CC1CCC(Nc2nc3ccccc3[nH]2)c2ccccc21 (stereo not given) | 32 nM |  |
| Clc1cccc2c1C(Nc1nc3ccccc3[nH]1)CCC2 (stereo not given) | 27 nM |  |
| c1ccc2c(c1)CCCCC2Nc1nc2ccccc2[nH]1 (stereo not given) | 590 nM |  |
| c1ccc2c3c(ccc2c1)CCCC3Nc1nc2ccccc2[nH]1 (stereo not given) | 31 nM |  |
| Cc1cc(NC2CCCCC2)nc(-n2nc(C)cc2C)n1 |  | Activity [2]: Active |
| c1ccc2c(c1)CCC[C@H]2Nc1nc2ccccc2[nH]1 | 77 nM | Kd [3]: 430 nM; inhibition [4]: 45%; Kd [5]: 100 nM; EC50 [6]: 440 nM; inhibition [7]: 75%; EC50 [8]: 400 nM |
| c1ccc2c(c1)CC(Nc1nc3ccccc3[nH]1)C2 | 1700 nM |  |
| CCn1c(=O)[nH]c2ccccc21 |  | Activity [2]: Active |
| c1ccc2c(c1)OCCC2Nc1nc2ccccc2[nH]1 (stereo not given) | > 10000 nM |  |
| Cc1cc(C)c2c(c1)C(Nc1nc3ccccc3[nH]1)CCC2 (stereo not given) | 33 nM |  |
| Clc1cc2c(cc1Cl)C(Nc1nc3ccccc3[nH]1)CCC2 (stereo not given) | 9.1 nM | Kd [9]: 60 nM; Kd [10]: 7.8 nM; EC50 [8]: 1810 nM; Kd [11]: 54 nM; Kd [12]: 47 nM |
| c1ccc(-c2ccc3c(c2)C(Nc2nc4ccccc4[nH]2)CCC3)cc1 (stereo not given) | 600 nM |  |
| c1ccc2[nH]c(NC3CCCc4ccncc43)nc2c1 (stereo not given) | 6500 nM |  |
| Cc1cc(N)c2ccccc2[n+]1CCCCCCCCCC[n+]1c(C)cc(N)c2ccccc21 [DEQUALINIUM CHLORIDE] | 180 nM |  |

| Structure (SMILES) | Kd [1] | further results |
| --- | --- | --- |
| c1ccc2[nH]c(NC3CCCc4sccc43)nc2c1 (stereo not given) | 540 nM |  |
| Clc1ccc(CNc2nc3ccccc3[nH]2)cc1Cl | 200 nM |  |
| c1ccc(CCc2nc3ccccc3[nH]2)cc1 | > 10000 nM |  |
| Clc1ccc(CNc2nc3ccccc3[nH]2)cc1 | 640 nM |  |
| COc1cc2c3cc1Oc1cc(ccc1O)C[C@@H]1c4c(cc(OC)c(O)c4Oc4ccc(cc4)C[C@@H]3N(C)CC2)CC[N+]1(C)C | 16000 nM |  |
| CC1CCc2ccccc2C1Nc1nc2ccccc2[nH]1 (stereo not given) | 170 nM |  |
| Fc1ccc2c(c1)C(Nc1nc3ccccc3[nH]1)CCC2 (stereo not given) | 34 nM |  |
| c1ccc2c(c1)CCN(c1nc3ccccc3[nH]1)C2 | 14000 nM |  |
| O=C1Nc2c(ccc(Cl)c2Cl)/C1=N\O |  | Activity [2]: Active |
| CC(=O)O[C@H]1C[C@@H]2CC[C@@H]3[C@H](CC[C@@]4(C)[C@H]3CC[C@H]([N+]3(C)CCCCC3)[C@@H]4OC(C)=O)[C@@]2(C)C[C@@H]1[N+]1(C)CCCCC1 [PENUCURONIUM] | 21000 nM |  |
| Clc1cccc2c1CCCC2Nc1nc2ccccc2[nH]1 (stereo not given) | 44 nM |  |
| COc1ccc(C[C@H]2c3cc(OC)c(OC)cc3CC[N+]2(C)C)cc1OC [LAUDANOSINE METHIODIDE] | 2600 nM |  |
| Brc1ccc2c(c1)C(Nc1nc3ccccc3[nH]1)CCC2 (stereo not given) | 11 nM |  |
| c1ccc2c(c1)CCC(Nc1nc3ccccc3[nH]1)C2 (stereo not given) | 2000 nM |  |
| c1cc2cc(c1)C[n+]1ccc(c3ccccc31)NCc1ccc(cc1)CNc1cc[n+](c3ccccc13)C2 | 2.7 nM |  |
| COc1ccc(CC2c3cc(OC)c(OC)cc3CC[N+]2(C)CCC(=O)OCCCCCOC(=O)CC[N+]2(C)CCc3cc(OC)c(OC)cc3C2Cc2ccc(OC)c(OC)c2)cc1OC (stereo not given) [ATRACURIUM] | 6400 nM |  |
| c1ccc2c(c1)c1cc[n+]2CCCCC[n+]2ccc(c3ccccc32)NCCCCCN1 | 0.43 nM |  |
| c1ccc(C2CCCCN2c2nc3ccccc3[nH]2)cc1 (stereo not given) | 750 nM |  |
| c1ccc(C2CCCN2c2nc3ccccc3[nH]2)cc1 (stereo not given) | 1600 nM |  |
| c1ccc2c(c1)CCC2Nc1nc2ccccc2[nH]1 (stereo not given) | 790 nM |  |
| c1ccc2c(c1)CCCC2Nc1nc2ccccc2[nH]1 (stereo not given) | 130 nM |  |
| O=C(Nc1nc2ccccc2[nH]1)c1ccc(Cl)cc1 | > 10000 nM |  |

Source: ChEMBL document CHEMBL1140213, “Synthesis and structure-activity relationship studies of 2-(N-substituted)-aminobenzimidazoles as potent negative gating modulators ofsmall conductance Ca2+-activated K+ channels” (J Med Chem, 2008)
